Two molecules from ChEMBL document CHEMBL3621200, “Toward the discovery of dual HCMV-VZV inhibitors: Synthesis, structure activity relationship analysis, and cytotoxicity studies of long chained 2-uracil-3-yl-N-(4-phenoxyphenyl)acetamides” (Bioorg Med Chem, 2015) can be followed below.

Calls of active or inactive are those of the source. The rule behind the calls is not given here.

One data set deals with Influenza B virus. The experiment in a line: Antiviral activity against Influenza B virus. The data set is classed as functional, organism-based.
Settings: not given
The method, boiled down:
(§1)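 Confluent cell monolayers (HEL, Vero, HeLa or MDCK) in 96-well plates were infected with 100 CCID50 of virus in the presence of varying compound concentrations. Cytopathicity was scored once it reached completion in untreated infected controls.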
With `O=C(Cn1c(=O)ccn(CCCCOc2ccc(Br)cc2)c1=O)Nc1ccc(Oc2ccccc2)cc1`, the inhibition result is “inactive”.

On to `O=C(Cn1c(=O)ccn(CCCCCOc2ccc(Br)cc2)c1=O)Nc1ccc(Oc2ccccc2)cc1`, for which the inhibition entry is “inactive”.

For another data set, the system named is HEL. The experiment in a line: Cytotoxicity against Varicella zoster virus infected HEL cells assessed as cell growth inhibition incubated for 3 days by coulter counter method. To be noted: human, 72 h.
For `O=C(Cn1c(=O)ccn(CCCCOc2ccc(Br)cc2)c1=O)Nc1ccc(Oc2ccccc2)cc1`, the half-maximal cytotoxic concentration (CC50) – broadly, the concentration giving 50% cytotoxicity – amounted to 7.7 µM.

For the molecule `O=C(Cn1c(=O)ccn(CCCCCOc2ccc(Br)cc2)c1=O)Nc1ccc(Oc2ccccc2)cc1`, the CC50 was 8.7 µM.

In the next data set the test system is Human alphaherpesvirus 1. The experiment in a line: Antiviral activity against HSV1 KOS.
Settings: not given
Type of data set: functional, organism-based. The method, boiled down:
(§2)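 Confluent cell monolayers in 96-well plates were inoculated with 100 CCID50 of virus together with varying compound concentrations. Cytopathicity was scored once it reached completion in untreated infected controls.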
Turning to `O=C(Cn1c(=O)ccn(CCCCOc2ccc(Br)cc2)c1=O)Nc1ccc(Oc2ccccc2)cc1`, the inhibition result is “inactive”.

As to `O=C(Cn1c(=O)ccn(CCCCCOc2ccc(Br)cc2)c1=O)Nc1ccc(Oc2ccccc2)cc1`, the inhibition entry is “inactive”.

Another data set has as its system Influenza A virus. The experiment in a line: Antiviral activity against Influenza A virus H1N1. Type of data set: functional, organism-based.
Settings: not given
In short, it runs like this:
as §1
For `O=C(Cn1c(=O)ccn(CCCCOc2ccc(Br)cc2)c1=O)Nc1ccc(Oc2ccccc2)cc1`, the inhibition entry is “inactive”.

On to `O=C(Cn1c(=O)ccn(CCCCCOc2ccc(Br)cc2)c1=O)Nc1ccc(Oc2ccccc2)cc1`, for which the inhibition entry was “inactive”.

The next data set relates to HEL. As to the kind of experiment: Cytotoxicity against human cytomegalovirus infected HEL cells assessed as cell growth inhibition incubated for 3 days by coulter counter method. Type of data set: cell-based. To be noted: 72 h. The method, boiled down:
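HEL cells were seeded at 5 × 10^3 cells/well and left to adhere and proliferate for 24 h, then compound-containing medium was added. After 3 days at 37 °C, cells were counted with a Coulter counter.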
`O=C(Cn1c(=O)ccn(CCCCOc2ccc(Br)cc2)c1=O)Nc1ccc(Oc2ccccc2)cc1`: the 50% cytotoxic concentration (CC50) is 7.7 µM.

On to `O=C(Cn1c(=O)ccn(CCCCCOc2ccc(Br)cc2)c1=O)Nc1ccc(Oc2ccccc2)cc1`, for which the CC50 amounted to 8.7 µM.

For another data set, the system named is Punta Toro virus. The experiment in a line: Antiviral activity against Punta Toro virus. The data set is classed as functional, organism-based.
Settings: not given
With `O=C(Cn1c(=O)ccn(CCCCOc2ccc(Br)cc2)c1=O)Nc1ccc(Oc2ccccc2)cc1`, the inhibition entry was “inactive”.

`O=C(Cn1c(=O)ccn(CCCCCOc2ccc(Br)cc2)c1=O)Nc1ccc(Oc2ccccc2)cc1`: the inhibition result was “inactive”.

The subject of a further data set is Human alphaherpesvirus 2. As to the kind of experiment: Antiviral activity against HSV2 Lyons. Type of data set: functional, organism-based.
Settings: not given
In short, it runs like this: as §2
With `O=C(Cn1c(=O)ccn(CCCCOc2ccc(Br)cc2)c1=O)Nc1ccc(Oc2ccccc2)cc1`, the inhibition result was “inactive”.

For `O=C(Cn1c(=O)ccn(CCCCCOc2ccc(Br)cc2)c1=O)Nc1ccc(Oc2ccccc2)cc1`, the inhibition result was “inactive”.

In a further data set the test system is Feline coronavirus. The experiment in a line: Antiviral activity against Feline coronavirus. Type of data set: functional, organism-based.
Settings: not given
Consider `O=C(Cn1c(=O)ccn(CCCCOc2ccc(Br)cc2)c1=O)Nc1ccc(Oc2ccccc2)cc1`, for which the inhibition result was “inactive”.

Turning to `O=C(Cn1c(=O)ccn(CCCCCOc2ccc(Br)cc2)c1=O)Nc1ccc(Oc2ccccc2)cc1`, the inhibition entry is “inactive”.

The test system of the next data set is Influenza A virus H3N2. As to the kind of experiment: Antiviral activity against Influenza A virus H3N2. Type of data set: functional, organism-based.
Settings: not given
In short, it runs like this: as §1
For the molecule `O=C(Cn1c(=O)ccn(CCCCOc2ccc(Br)cc2)c1=O)Nc1ccc(Oc2ccccc2)cc1`, the inhibition entry is “inactive”.

Regarding `O=C(Cn1c(=O)ccn(CCCCCOc2ccc(Br)cc2)c1=O)Nc1ccc(Oc2ccccc2)cc1`, the inhibition entry is “inactive”.

Another data set relates to Human respirovirus 3. As to the kind of experiment: Antiviral activity against Parainfluenza 3 virus. Type of data set: functional, organism-based.
Settings: not given
With `O=C(Cn1c(=O)ccn(CCCCOc2ccc(Br)cc2)c1=O)Nc1ccc(Oc2ccccc2)cc1`, the inhibition entry was “inactive”.

`O=C(Cn1c(=O)ccn(CCCCCOc2ccc(Br)cc2)c1=O)Nc1ccc(Oc2ccccc2)cc1`: the inhibition entry was “inactive”.

Tested on in another data set: not listed separately
As to the kind of experiment: Cytotoxicity against Varicella zoster virus infected HEL cells assessed as alteration of cell morphology incubated for 3 days by microscopy. Type of data set: cell-based. To be noted: human, HEL cells infected with Varicella zoster virus. The method, boiled down:
(§3)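 Cytotoxicity was given as the minimum cytotoxic concentration (MCC): the compound concentration causing a microscopically detectable change in HEL cell morphology.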
With `O=C(Cn1c(=O)ccn(CCCCOc2ccc(Br)cc2)c1=O)Nc1ccc(Oc2ccccc2)cc1`, the MCC at 72 h was above 100 µM.

For `O=C(Cn1c(=O)ccn(CCCCCOc2ccc(Br)cc2)c1=O)Nc1ccc(Oc2ccccc2)cc1`, the MCC at 72 h is above 100 µM.

Tested on in another data set: not listed separately
As to the kind of experiment: Cytotoxicity against human cytomegalovirus infected HEL cells assessed as alteration of cell morphology incubated for 3 days by microscopy. Type of data set: cell-based. To be noted: HEL cells infected with human cytomegalovirus. The method, boiled down:
as §3
`O=C(Cn1c(=O)ccn(CCCCOc2ccc(Br)cc2)c1=O)Nc1ccc(Oc2ccccc2)cc1`: the MCC at 72 h is at least 20 µM.

For `O=C(Cn1c(=O)ccn(CCCCCOc2ccc(Br)cc2)c1=O)Nc1ccc(Oc2ccccc2)cc1`, the MCC at 72 h was 20 µM.

The test system of the next data set is Human betaherpesvirus 5. The experiment in a line: Antiviral activity against human cytomegalovirus Davis infected in HEL cells assessed as reduction in viral plaque formation. Type of data set: functional, organism-based. To be noted: Human betaherpesvirus 5, Davis. The method, boiled down:
(§4)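 Confluent HEL fibroblasts were infected with 100 PFU of HCMV in the presence of varying compound concentrations. Plaques were counted once plaque formation was complete in untreated infected controls.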
For the molecule `O=C(Cn1c(=O)ccn(CCCCOc2ccc(Br)cc2)c1=O)Nc1ccc(Oc2ccccc2)cc1`, the EC50 (commonly the midpoint of the concentration-response curve) stood at 1.64 µM.

Regarding `O=C(Cn1c(=O)ccn(CCCCCOc2ccc(Br)cc2)c1=O)Nc1ccc(Oc2ccccc2)cc1`, the EC50 was 0.97 µM.

Another data set relates to Vaccinia virus. As to the kind of experiment: Antiviral activity against Vaccinia virus Lederle. Type of data set: functional, organism-based. To be noted: Orthopoxvirus vaccinia. The method, boiled down:
as §1
Consider `O=C(Cn1c(=O)ccn(CCCCOc2ccc(Br)cc2)c1=O)Nc1ccc(Oc2ccccc2)cc1`, for which the inhibition result is “inactive”.

As for `O=C(Cn1c(=O)ccn(CCCCCOc2ccc(Br)cc2)c1=O)Nc1ccc(Oc2ccccc2)cc1`, the inhibition entry was “inactive”.

A further data set relates to Coxsackievirus B4. As to the kind of experiment: Antiviral activity against Human coxsackievirus B4. Type of data set: functional, organism-based.
Settings: not given
For `O=C(Cn1c(=O)ccn(CCCCOc2ccc(Br)cc2)c1=O)Nc1ccc(Oc2ccccc2)cc1`, the inhibition result is “inactive”.

Consider `O=C(Cn1c(=O)ccn(CCCCCOc2ccc(Br)cc2)c1=O)Nc1ccc(Oc2ccccc2)cc1`, for which the inhibition result was “inactive”.

The next data set relates to Human immunodeficiency virus 2. As to the kind of experiment: Antiviral activity against HIV2 ROD infected in human CEM cells assessed as reduction in virus- induced cytopathicity incubated for 4 to 5 days by microscopy based virus syncytium formation assay. The data set is classed as functional, organism-based. To be noted: ISOLATE ROD, CCRF-CEM. In short, it runs like this:
(§5)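 CEM cells at ~3 × 10^5 cells/mL, infected with 100 CCID50 of HIV per mL in the presence of compound dilutions. Incubated 4–5 days at 37 °C in humidified CO2. Syncytium (giant cell) formation scored by microscopy.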
`O=C(Cn1c(=O)ccn(CCCCOc2ccc(Br)cc2)c1=O)Nc1ccc(Oc2ccccc2)cc1`: the inhibition entry was “inactive”.

As for `O=C(Cn1c(=O)ccn(CCCCCOc2ccc(Br)cc2)c1=O)Nc1ccc(Oc2ccccc2)cc1`, the inhibition result is “inactive”.

The test system of a further data set is Sindbis virus. The experiment in a line: Antiviral activity against Sindbis virus.
Settings: not given
Type of data set: functional, organism-based.
Regarding `O=C(Cn1c(=O)ccn(CCCCOc2ccc(Br)cc2)c1=O)Nc1ccc(Oc2ccccc2)cc1`, the inhibition entry was “inactive”.

In the case of `O=C(Cn1c(=O)ccn(CCCCCOc2ccc(Br)cc2)c1=O)Nc1ccc(Oc2ccccc2)cc1`, the inhibition entry was “inactive”.

Tested on in the next data set: not listed separately
The experiment in a line: Selectivity index, ratio of CC50 for human cytomegalovirus Davis infected HEL cells to EC50 for human cytomegalovirus Davis. Type of data set: toxicity, cell-based. To be noted: HEL cells infected with human cytomegalovirus Davis, read-out: Ratio CC50/EC50.
On to `O=C(Cn1c(=O)ccn(CCCCCOc2ccc(Br)cc2)c1=O)Nc1ccc(Oc2ccccc2)cc1`, for which the selectivity ratio is 9.

In the next data set the test system is Mammalian orthoreovirus 1. As to the kind of experiment: Antiviral activity against Reovirus 1. The data set is classed as functional.
Settings: not given
As to `O=C(Cn1c(=O)ccn(CCCCOc2ccc(Br)cc2)c1=O)Nc1ccc(Oc2ccccc2)cc1`, the inhibition entry is “inactive”.

As to `O=C(Cn1c(=O)ccn(CCCCCOc2ccc(Br)cc2)c1=O)Nc1ccc(Oc2ccccc2)cc1`, the inhibition entry is “inactive”.

The subject of the next data set is Human herpesvirus 2 strain G. As to the kind of experiment: Antiviral activity against HSV2 G Lyons. The data set is classed as functional, organism-based.
Settings: not given
Regarding `O=C(Cn1c(=O)ccn(CCCCOc2ccc(Br)cc2)c1=O)Nc1ccc(Oc2ccccc2)cc1`, the inhibition entry was “inactive”.

Consider `O=C(Cn1c(=O)ccn(CCCCCOc2ccc(Br)cc2)c1=O)Nc1ccc(Oc2ccccc2)cc1`, for which the inhibition entry is “inactive”.

The next data set has as its system Human betaherpesvirus 5. The experiment in a line: Antiviral activity against human cytomegalovirus AD169 infected in HEL cells assessed as reduction in viral plaque formation. The data set is classed as functional, organism-based. To be noted: Human betaherpesvirus 5, AD169, HEL. In short, it runs like this: as §4
As for `O=C(Cn1c(=O)ccn(CCCCOc2ccc(Br)cc2)c1=O)Nc1ccc(Oc2ccccc2)cc1`, the half-maximal effective concentration (EC50) is 1.79 µM.

Tested on in a further data set: not listed separately
As to the kind of experiment: Selectivity index, ratio of CC50 for human cytomegalovirus AD169 infected HEL cells to EC50 for human cytomegalovirus AD169. Type of data set: toxicity, cell-based. To be noted: HEL cells infected with human cytomegalovirus AD169, read-out: Ratio CC50/EC50.
As for `O=C(Cn1c(=O)ccn(CCCCCOc2ccc(Br)cc2)c1=O)Nc1ccc(Oc2ccccc2)cc1`, the selectivity ratio is 9.

The test system of the next data set is Vesicular stomatitis virus. The experiment in a line: Antiviral activity against Vesicular stomatitis virus.
Settings: not given
Type of data set: functional, organism-based. In short, it runs like this:
as §1
On to `O=C(Cn1c(=O)ccn(CCCCOc2ccc(Br)cc2)c1=O)Nc1ccc(Oc2ccccc2)cc1`, for which the inhibition entry was “inactive”.

Turning to `O=C(Cn1c(=O)ccn(CCCCCOc2ccc(Br)cc2)c1=O)Nc1ccc(Oc2ccccc2)cc1`, the inhibition result was “inactive”.

The next data set concerns Human immunodeficiency virus 1. The experiment in a line: Antiviral activity against HIV1 3B infected in human CEM cells assessed as reduction in virus- induced cytopathicity incubated for 4 to 5 days by microscopy based virus syncytium formation assay. The data set is classed as functional, organism-based. To be noted: CCRF-CEM. In short, it runs like this:
as §5
A general note: Damage to the host cells serves as the signal in cytopathic effect assays.
Take `O=C(Cn1c(=O)ccn(CCCCOc2ccc(Br)cc2)c1=O)Nc1ccc(Oc2ccccc2)cc1`: the inhibition result was “inactive”.

Take `O=C(Cn1c(=O)ccn(CCCCCOc2ccc(Br)cc2)c1=O)Nc1ccc(Oc2ccccc2)cc1`: the inhibition result was “inactive”.
